Laboratory results reported in ChEMBL document CHEMBL2169847, “New tricks for an old natural product: discovery of highly potent evodiamine derivatives as novel antitumor agents by systemic structure-activity relationship analysis and biological evaluations” (J Med Chem, 2012).
Activity calls are given as the source filed them. The rule behind the calls is not given here.

Assays:
[1] = target: DNA topoisomerase 2-alpha (Homo sapiens) (UniProt P11388); assay: Inhibition of human Top2alpha assessed as suppression of supercoiled pBR322 DNA relaxation at 50 uM incubated for 30 mins by electrophoresis method
[2] = system: A549; assay: Cytotoxicity against human A549 cells incubated for 72 hrs by MTT assay; assay type: functional; settings: A549, 72 h
Method in brief: (§1)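 MTT assay. Cells seeded at 5 × 10³/well and grown 24 h at 37 °C, 5% CO₂. Compounds added at several concentrations in triplicate wells, with 0.1% DMSO control, for 72 h. MTT then added for 4 h, formazan dissolved in DMSO, and absorbance read at 570 nm. GI₅₀ by Logit method; three experiments.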

[3] = system: Mus musculus; assay: Toxicity in BALB/C nude mouse xenografted with human A549 cells assessed as reduction in body weight at 2 mg/kg, ip administered as a single dose on 17th day and measured on 30 to 33 days post implantation; assay type: organism-based; set-up: dose 2 mg/kg, route intraperitoneal; settings: in vivo
Method in brief: (§2)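 Cells implanted subcutaneously in right axilla of nude mice; dosing began at tumor volume about 100−300 mm³ (day 17). Randomized, six mice per treatment group and eight controls; ip injection. Tumor volume by caliper, TV = 1/2 × a × b², with body weight every 4 days. Mice sacrificed day 30−33 and tumors removed. Mean SEM, Student's t test versus control.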

[4] = target: T1, DNA topoisomerase 1 (Homo sapiens) (UniProt P11387); assay: Inhibition of Top1 assessed as suppression of supercoiled pBR322 DNA relaxation measuring appearance of short DNA fragments at 100 uM incubated for 15 mins by electrophoresis method
T1 sequence (whole entry): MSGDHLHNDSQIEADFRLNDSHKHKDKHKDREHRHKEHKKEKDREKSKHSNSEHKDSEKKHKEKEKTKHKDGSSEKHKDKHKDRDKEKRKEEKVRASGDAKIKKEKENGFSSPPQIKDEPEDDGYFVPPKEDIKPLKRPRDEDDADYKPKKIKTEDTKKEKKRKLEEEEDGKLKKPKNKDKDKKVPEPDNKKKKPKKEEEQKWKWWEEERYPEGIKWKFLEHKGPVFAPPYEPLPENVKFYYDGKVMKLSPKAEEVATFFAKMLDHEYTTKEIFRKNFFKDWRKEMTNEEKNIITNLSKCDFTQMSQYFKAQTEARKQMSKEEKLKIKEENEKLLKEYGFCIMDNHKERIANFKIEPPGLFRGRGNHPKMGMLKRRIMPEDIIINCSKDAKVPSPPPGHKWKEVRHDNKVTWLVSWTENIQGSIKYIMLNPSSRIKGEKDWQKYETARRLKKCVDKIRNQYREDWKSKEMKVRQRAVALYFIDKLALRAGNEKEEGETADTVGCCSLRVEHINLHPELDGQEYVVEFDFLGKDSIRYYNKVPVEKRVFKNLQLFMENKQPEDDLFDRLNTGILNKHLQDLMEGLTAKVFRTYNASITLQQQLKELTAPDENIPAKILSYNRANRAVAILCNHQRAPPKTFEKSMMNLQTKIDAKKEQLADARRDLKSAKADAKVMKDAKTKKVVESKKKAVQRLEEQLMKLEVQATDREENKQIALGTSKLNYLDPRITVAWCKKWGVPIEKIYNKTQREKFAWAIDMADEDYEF

[5] = system: MDA-MB-435; assay: Cytotoxicity against human MDA-MB-435 cells incubated for 72 hrs by MTT assay; assay type: functional; settings: MDA-MB-435, 72 h; method in brief: as §1
[6] = system: HCT-116; assay: Cytotoxicity against human HCT116 cells incubated for 72 hrs by MTT assay; assay type: functional; settings: HCT-116, 72 h; method in brief: as §1
[7] = system: A549; assay: Antitumor activity against human A549 cells xenografted in BALB/C nude mouse assessed as tumor growth inhibition at 2 mg/kg, ip administered as a single dose on 17th day post implantation and measured on 30 to 33 days post implantation; assay type: functional, organism-based; set-up: dose 2 mg/kg; method in brief: as §2
[8] = target: DNA topoisomerase 2-alpha (Homo sapiens) (UniProt P11388); assay: Inhibition of human Top2alpha assessed as stabilization of Top2-pBr322 DNA cleavage complex measuring linear DNA formation at 100 uM incubated for 20 mins by electrophoresis method
Method in brief: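 Top2α drug screening kit with 8 units hTop2α and pBR322 plasmid. After reaction, proteinase K (200 μg/mL final) 20 min at 50 °C. Electrophoresis in TAE with 0.5 μg/mL ethidium bromide to resolve nicked, linear, relaxed and supercoiled forms.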

[9] = system: HepG2; assay: Cytotoxicity against human HepG2 cells incubated for 72 hrs by MTT assay; assay type: functional; settings: HepG2, 72 h; method in brief: as §1
[10] = system: U2OS; assay: Cytotoxicity against human U2OS cells incubated for 72 hrs by MTT assay; assay type: functional; method in brief: as §1
[11] = system: PANC-1; assay: Cytotoxicity against human PANC1 cells incubated for 72 hrs by MTT assay; assay type: functional; settings: PANC-1, 72 h; method in brief: as §1
[12] = system: PC-3; assay: Cytotoxicity against human PC3 cells incubated for 72 hrs by MTT assay; assay type: functional; settings: PC-3, 72 h; method in brief: as §1
[13] = system: HL-60; assay: Cytotoxicity against human HL60 cells incubated for 72 hrs by MTT assay; assay type: functional; settings: HL-60, 72 h; method in brief: as §1
[14] = system: SAOS-2; assay: Cytotoxicity against human Saos2 cells incubated for 72 hrs by MTT assay; assay type: functional; settings: SAOS-2, 72 h; method in brief: as §1
[15] = system: ZR-75-30; assay: Cytotoxicity against human ZR75-30 cells incubated for 72 hrs by MTT assay; assay type: functional; settings: ZR-75-30, 72 h; method in brief: as §1
[16] = Cytotoxicity against human KYSE-150 cells incubated for 72 hrs by MTT assay; assay type: functional; settings: KYSE-150, 72 h; method in brief: as §1
[17] = system: CNE; assay: Cytotoxicity against human CNE cells incubated for 72 hrs by MTT assay; assay type: functional; method in brief: as §1
[18] = system: Mus musculus; assay: Toxicity in BALB/C nude mouse xenografted with human HCT116 cells assessed as reduction in body weight at 2 mg/kg, ip administered as a single dose on 17th day and measured on 30 to 33 days post implantation; assay type: organism-based, HCT-116; set-up: dose 2 mg/kg, route intraperitoneal; settings: in vivo; method in brief: as §2
[19] = target: T1, DNA topoisomerase 1 (Homo sapiens); assay: Inhibition of Top1 assessed as suppression of supercoiled pBR322 DNA relaxation measuring appearance of short DNA fragments at 50 uM incubated for 15 mins by electrophoresis method
[20] = system: HCT-116; assay: Antitumor activity against human HCT116 cells xenografted in BALB/C nude mouse assessed as tumor growth inhibition at 2 mg/kg, ip administered as a single dose on 17th day and measured on 30 to 33 days post implantation; assay type: functional, organism-based; set-up: dose 2 mg/kg; method in brief: as §2
[21] = target: T1, DNA topoisomerase 1 (Homo sapiens); assay: Inhibition of Top1 assessed as stabilization of Top1-pUC19 DNA cleavage complex measuring increase of nicked DNA at 100 uM incubated for 15 mins by electrophoresis method
[22] = system: Nucleic Acid; assay: Induction of DNA intercalation in Escherichia coli pBR322 DNA assessed as induction of supercoiled DNA at 100 uM incubated for 15 mins by electrophoresis based Top1 unwinding assay; assay type: nucleic-acid assay
[23] = system: A549; assay: Induction of apoptosis in human A549 cells at 5 uM incubated for 48 hrs by flow cytometry (reference value: 0.43%); assay type: functional
[24] = system: Nucleic Acid; assay: Binding affinity at calf thymus DNA at 50 uM after 20 mins by UV/vis absorbance titration based assay; assay type: nucleic-acid assay; settings: Bos taurus
Method in brief: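 ct-DNA in DPBS pH 7.4, concentration set by A260 (13200 M⁻¹/cm per bp). Compounds at 50 μM in DPBS with 1% DMSO, with or without ct-DNA 0−100 μM. After 20 min equilibration at room temperature, absorption spectra recorded over 220−400 nm in a microplate reader. Hypochromic or bathochromic shifts taken as the sign of binding.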

[25] = system: A549; assay: Induction of apoptosis in human A549 cells assessed as change in cell morphology at 5 uM incubated for 48 hrs by immunostaining based light microscopy; assay type: functional
Method in brief: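 A549 cells exposed to 5 μM compound, or DMSO, for 48 h. Morphology judged under a light microscope.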

[26] = system: Nucleic Acid; assay: Binding affinity at calf thymus DNA minor groove assessed as displacement of Hoechst 33258 dye incubated for 20 mins by microplate reader based assay; assay type: nucleic-acid assay; settings: Bos taurus

DNA topoisomerase 2-alpha (Homo sapiens), sequence (P11388 whole entry): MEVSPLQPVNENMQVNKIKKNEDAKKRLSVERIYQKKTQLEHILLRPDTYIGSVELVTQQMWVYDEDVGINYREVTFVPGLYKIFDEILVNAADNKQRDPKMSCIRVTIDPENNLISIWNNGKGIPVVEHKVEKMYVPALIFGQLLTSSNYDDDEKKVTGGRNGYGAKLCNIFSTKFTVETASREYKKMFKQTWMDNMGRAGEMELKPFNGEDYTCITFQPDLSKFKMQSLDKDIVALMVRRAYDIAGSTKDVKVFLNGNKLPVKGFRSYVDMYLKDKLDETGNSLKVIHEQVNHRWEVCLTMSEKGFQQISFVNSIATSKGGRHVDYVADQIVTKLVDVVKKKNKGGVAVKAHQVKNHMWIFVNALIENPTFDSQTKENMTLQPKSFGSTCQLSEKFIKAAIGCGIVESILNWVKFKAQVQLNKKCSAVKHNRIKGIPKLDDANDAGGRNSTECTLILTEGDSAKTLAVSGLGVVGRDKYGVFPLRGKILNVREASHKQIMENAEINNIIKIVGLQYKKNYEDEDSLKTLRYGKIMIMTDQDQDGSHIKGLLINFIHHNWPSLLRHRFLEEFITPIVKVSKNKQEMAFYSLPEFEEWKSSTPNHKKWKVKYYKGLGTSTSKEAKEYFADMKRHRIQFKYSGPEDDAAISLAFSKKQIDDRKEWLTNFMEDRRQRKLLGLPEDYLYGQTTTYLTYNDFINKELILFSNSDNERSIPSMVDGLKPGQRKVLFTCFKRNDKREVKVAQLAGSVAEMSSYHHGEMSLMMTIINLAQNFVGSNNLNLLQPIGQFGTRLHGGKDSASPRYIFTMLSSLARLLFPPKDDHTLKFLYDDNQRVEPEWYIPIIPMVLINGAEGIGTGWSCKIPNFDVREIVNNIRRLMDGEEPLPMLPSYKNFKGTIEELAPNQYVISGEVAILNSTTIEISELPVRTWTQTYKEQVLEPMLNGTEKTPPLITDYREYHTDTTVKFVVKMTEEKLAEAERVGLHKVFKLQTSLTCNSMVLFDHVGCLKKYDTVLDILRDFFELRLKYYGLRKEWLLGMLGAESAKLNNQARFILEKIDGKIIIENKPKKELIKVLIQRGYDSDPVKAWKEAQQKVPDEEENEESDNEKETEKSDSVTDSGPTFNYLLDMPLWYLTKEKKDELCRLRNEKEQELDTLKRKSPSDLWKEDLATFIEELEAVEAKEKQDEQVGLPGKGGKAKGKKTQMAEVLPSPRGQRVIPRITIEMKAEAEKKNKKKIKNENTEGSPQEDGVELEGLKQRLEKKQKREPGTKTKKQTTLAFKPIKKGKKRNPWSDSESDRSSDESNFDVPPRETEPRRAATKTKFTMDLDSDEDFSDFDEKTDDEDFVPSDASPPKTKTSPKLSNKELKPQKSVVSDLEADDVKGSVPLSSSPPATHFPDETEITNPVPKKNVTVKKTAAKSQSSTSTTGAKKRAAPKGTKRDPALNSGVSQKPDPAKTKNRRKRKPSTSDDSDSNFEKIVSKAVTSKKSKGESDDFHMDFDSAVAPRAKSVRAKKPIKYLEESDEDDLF

In the case of CN1c2ccc(Cl)cc2C(=O)N2CCc3c([nH]c4ccccc34)C21 (stereo not given), the inhibition [1] was “inactive”, the GI50 [2] was less than 0.003 µM and the Activity [3] was “Non-toxic”. The inhibition [4] was “Active”, the GI50 [5] was less than 0.003 µM and the GI50 [6] was less than 0.003 µM. The TGI [7] was “inactive”.

In the case of COc1cc([C@@H]2c3cc4c(cc3[C@@H](O[C@@H]3O[C@@H]5CO[C@@H](C)O[C@H]5[C@H](O)[C@H]3O)[C@H]3COC(=O)[C@H]23)OCO4)cc(OC)c1O, the inhibition [1] was “Active” and the inhibition [8] was “Active”.

Compound CC[C@@]1(O)C(=O)OCc2c1cc1n(c2=O)Cc2cc3ccccc3nc2-1 [CAMPTOTHECIN] has a GI50 [9] of 0.22 µM, a GI50 [10] greater than 287 µM and a GI50 [11] of 6.29 µM. It also gave a GI50 [12] greater than 287 µM, a GI50 [2] of 0.17 µM and a GI50 [13] of less than 0.003 µM. The GI50 [5] was 0.033 µM, the GI50 [6] was 0.083 µM and the GI50 [14] was greater than 287 µM.

With CN1c2ccc(F)cc2C(=O)N2CCc3c([nH]c4ccc(O)cc34)[C@@H]21 the GI50 [2] was 0.0046 µM, the GI50 [15] was 1.75 µM and the GI50 [16] was 1.23 µM. It also gave a GI50 [17] of 5.88 µM and a GI50 [6] of 0.011 µM.

With CN1c2ccccc2C(=O)N2CCc3c([nH]c4c(Cl)cccc34)C21 (stereo not given) the GI50 [9] was 2.31 µM, the inhibition [1] was “inactive” and the Activity [18] was “Toxic”. The inhibition [19] was “Active”, the GI50 [10] was greater than 296 µM and the GI50 [11] was 0.12 µM. The GI50 [12] was greater than 296 µM, the GI50 [2] was 2.55 µM and the GI50 [13] was less than 0.003 µM. The inhibition [4] was “Active”, the TGI [20] was “Active” and the GI50 [5] was less than 0.003 µM. For the same compound, the GI50 [6] was less than 0.003 µM and the GI50 [14] was greater than 296 µM.

For CN1c2ccc(O)cc2C(=O)N2CCc3c([nH]c4ccccc34)C21 (stereo not given), the inhibition [1] was “inactive”, the GI50 [2] was greater than 200 µM and the inhibition [4] was “Active”. It also gave a GI50 [5] of less than 0.003 µM and a GI50 [6] of 0.013 µM.

In the case of CN1c2ccc(N)cc2C(=O)N2CCc3c([nH]c4ccc(O)cc34)C21 (stereo not given), the inhibition [21] was “Active”, the Activity [22] was “inactive” and the Activity [23] was 14.48%. The Activity [18] was “Non-toxic”, the inhibition [19] was “Active” and the GI50 [2] was 4 µM. For the same compound, the Activity [24] was “inactive”, the Activity [25] was “Active” and the inhibition [4] was “Active”. For the same compound, the TGI [20] was “Active”, the Activity [26] was “inactive” and the GI50 [5] was 0.007 µM. The GI50 [6] was 0.007 µM and the inhibition [8] was “inactive”.

In the case of COc1ccc2[nH]c3c(c2c1)CCN1C(=O)c2cc(N)ccc2N(C)C31 (stereo not given), the inhibition [1] was “Active”, the GI50 [2] was 62 µM and the GI50 [5] was 12 µM. For the same compound, the GI50 [6] was 6.6 µM.
